Consider twelve compounds from ChEMBL document CHEMBL1124161, “4-Hydroxy-3-quinolinecarboxamides with antiarthritic and analgesic activities” (J Med Chem, 1988).

Activity calls are given as the source filed them. The calls are words filed in the database; no cut-off is given here.

In assay [1] the test system is Mus musculus. Briefly: Analgesic activity against acetic acid induced writhing test in mouse after peroral administration. The format is functional. As to conditions: Mus musculus, po; read-out: ED50. In general terms: Writhing tests count abdominal constrictions after an irritant is injected.
For assay [2], the system named is Rattus norvegicus. Description: Anti-arthritis activity against adjuvant-induced arthritis in rats after peroral administration. The format is functional. As to conditions: Rattus norvegicus, po; read-out: ED50. An outline of the steps:
(§1)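 Groups of five male Lewis rats, 40–50 days old, given intraplantar injection in right hind paw of 0.6 mg Mycobacterium butyricum in 0.1 mL Bayol 55. Drug given in food from adjuvant day to day 17. Injected and noninjected hind paw volumes measured day 17 against normal controls. ED50 by least-squares curve fitting or Litchfield–Wilcoxon probit.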

For assay [3], the system named is Rattus norvegicus. Description: Antiinflammatory activity against carrageenan-induced foot edema after peroral administration in rat. The format is functional. As to conditions: po. A digest of the protocol:
(§2)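 Groups of eight male Sprague-Dawley rats (150–180 g) dosed orally at the time of subplantar injection of 0.5 mg carrageenin. Paw volume difference measured before and 5 h after injection. Expressed as ED40, estimated graphically or by Litchfield–Wilcoxon probit analysis.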
A general note: Carrageenan injected into the paw causes an acute inflammation.

Assay [4] deals with Rattus norvegicus. Briefly: Antiinflammatory activity against carrageenan-induced foot edema in rat after oral administration of 20 mg/kg; IA=Inactive. Type of assay: functional, organism-based. Details: dose 20 mg/kg.
For assay [5], the system named is Mus musculus. Briefly: Analgesic activity against acetic acid induced writhing test in mouse administered po at 100 mg/kg; IA=Inactive. The format is functional, organism-based. Details: dose 100 mg/kg. An outline of the steps: (§3)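 Female mice (20–22 g), groups of 10, fasted 7 h; drug given orally 30 min before intraperitoneal injection of 0.2 mL 1% aqueous acetic acid. Stretching/writhing movements counted from minute 5 to 20 after irritant.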

For assay [6], the system named is Rattus norvegicus. Description: Antiinflammatory activity against carrageenan-induced foot edema in rat administered po at 100 mg/kg; IA=Inactive. The format is functional, organism-based. Further details: dose 100 mg/kg.
For assay [7], the system named is Rattus norvegicus. Description: Antiarthritis activity against adjuvant-induced arthritis in rats administered po at 10 mg/kg; IA= Inactive. The format is functional, organism-based. Further details: dose 10 mg/kg.
Assay [8] relates to Rattus norvegicus. Briefly: Antiarthritis activity against adjuvant-induced arthritis in rats after peroral administration at 15 mg/kg; IA=Inactive. The format is functional, organism-based. Further details: dose 15 mg/kg. An outline of the steps:
as §1

The test system of assay [9] is Mus musculus. Briefly: Analgesic activity against acetic acid induced writhing test in mouse after peroral administration at 25 mg/kg; IA=Inactive. Type of assay: functional, organism-based. Further details: dose 25 mg/kg. An outline of the steps: as §3
The subject of assay [10] is Mus musculus. Briefly: Analgesic activity against acetic acid induced writhing test in mouse after peroral administration of 100 mg/kg; IA=Inactive. Type of assay: functional, organism-based. Details: dose 100 mg/kg. An outline of the steps:
as §3

For assay [11], the system named is Rattus norvegicus. Briefly: Antiinflammatory activity against carrageenan-induced foot edema in rat after peroral administration of 100 mg/kg; IA=Inactive. Type of assay: functional, organism-based. Further details: dose 100 mg/kg.
For assay [12], the system named is Rattus norvegicus. Description: Antiinflammatory activity against carrageenan-induced foot edema in rat after peroral administration of 300 mg/kg; IA=Inactive. Type of assay: functional, organism-based. Further details: dose 300 mg/kg.
The subject of assay [13] is Mus musculus. Briefly: Analgesic activity against acetic acid induced writhing test in mouse after peroral administration at 100 mg/kg; IA=Inactive. Further details: dose 100 mg/kg. Type of assay: functional, organism-based. An outline of the steps: as §3
Assay [14] has as its system Rattus norvegicus. Briefly: Ulcerogenic effect after oral administration (gastric ulcer). Type of assay: functional. An outline of the steps:
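Groups of eight female rats (120–150 g), fasted 24 h, dosed orally; killed 7 h later and stomachs scored. Ulceration index = (mean ulcer degree × rats with ulcers / number of rats) × 100, ulcers being scores above 0.5. ED100 (index 100, max 300) read graphically.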

Assay [15] has as its system Rattus norvegicus. Description: Ulcerogenic effect after oral administration (intestinal ulcer). Type of assay: functional. An outline of the steps: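 Nonfasted male rats (150–180 g) killed 24 h after oral dosing, and intestinal ulcers scored. Ulceration index = (mean degree × rats with ulcers / rats) × 100. ED100 (index 100) determined graphically.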
For assay [16], the system named is Rattus norvegicus. Briefly: Antiinflammatory activity against carrageenan-induced foot edema in rat after peroral administration. The format is functional. Particulars: po. An outline of the steps:
as §2

In assay [17] the target is T1, Polyunsaturated fatty acid 5-lipoxygenase (Rattus norvegicus, UniProt P12527).
T1 sequence (P12527 whole entry): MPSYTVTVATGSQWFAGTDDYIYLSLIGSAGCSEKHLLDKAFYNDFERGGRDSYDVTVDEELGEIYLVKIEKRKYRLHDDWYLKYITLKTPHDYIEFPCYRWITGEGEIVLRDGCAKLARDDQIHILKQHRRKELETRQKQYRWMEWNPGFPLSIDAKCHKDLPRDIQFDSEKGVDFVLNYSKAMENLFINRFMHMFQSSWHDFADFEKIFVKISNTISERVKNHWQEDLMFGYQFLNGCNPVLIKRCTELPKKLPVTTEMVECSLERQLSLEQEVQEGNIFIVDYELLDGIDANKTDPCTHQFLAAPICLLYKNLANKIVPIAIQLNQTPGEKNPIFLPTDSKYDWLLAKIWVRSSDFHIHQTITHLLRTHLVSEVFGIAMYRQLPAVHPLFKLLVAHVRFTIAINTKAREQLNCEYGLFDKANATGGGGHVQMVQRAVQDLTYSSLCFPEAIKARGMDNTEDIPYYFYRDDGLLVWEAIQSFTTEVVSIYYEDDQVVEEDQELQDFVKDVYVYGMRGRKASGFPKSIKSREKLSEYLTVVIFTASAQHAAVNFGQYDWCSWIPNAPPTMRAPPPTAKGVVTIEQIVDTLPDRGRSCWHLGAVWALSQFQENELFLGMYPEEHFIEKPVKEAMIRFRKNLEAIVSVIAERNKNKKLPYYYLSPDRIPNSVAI
Briefly: Inhibition of 5-lipoxygenase from rat peritoneal neutrophils in vitro.

The target of assay [18] is T2, Cyclooxygenase (Bos taurus, UniProt O62664+O62698).
T2 sequence (O62664 whole entry): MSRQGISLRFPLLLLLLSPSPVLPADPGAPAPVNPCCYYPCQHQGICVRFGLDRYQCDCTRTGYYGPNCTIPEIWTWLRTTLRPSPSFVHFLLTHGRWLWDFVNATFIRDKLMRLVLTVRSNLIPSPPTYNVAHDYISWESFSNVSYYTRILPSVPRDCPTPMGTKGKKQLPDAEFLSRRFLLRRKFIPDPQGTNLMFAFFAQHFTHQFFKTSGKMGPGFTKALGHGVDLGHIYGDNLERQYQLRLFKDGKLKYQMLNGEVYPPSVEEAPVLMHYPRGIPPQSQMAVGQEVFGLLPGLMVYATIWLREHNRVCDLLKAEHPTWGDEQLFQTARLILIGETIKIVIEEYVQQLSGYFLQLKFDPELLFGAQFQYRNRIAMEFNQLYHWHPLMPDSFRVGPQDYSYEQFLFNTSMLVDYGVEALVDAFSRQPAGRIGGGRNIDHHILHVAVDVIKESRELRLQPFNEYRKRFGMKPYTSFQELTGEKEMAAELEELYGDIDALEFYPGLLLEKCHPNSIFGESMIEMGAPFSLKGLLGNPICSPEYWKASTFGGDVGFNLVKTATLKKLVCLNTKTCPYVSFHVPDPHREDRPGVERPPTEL
T2 sequence (O62698 whole entry): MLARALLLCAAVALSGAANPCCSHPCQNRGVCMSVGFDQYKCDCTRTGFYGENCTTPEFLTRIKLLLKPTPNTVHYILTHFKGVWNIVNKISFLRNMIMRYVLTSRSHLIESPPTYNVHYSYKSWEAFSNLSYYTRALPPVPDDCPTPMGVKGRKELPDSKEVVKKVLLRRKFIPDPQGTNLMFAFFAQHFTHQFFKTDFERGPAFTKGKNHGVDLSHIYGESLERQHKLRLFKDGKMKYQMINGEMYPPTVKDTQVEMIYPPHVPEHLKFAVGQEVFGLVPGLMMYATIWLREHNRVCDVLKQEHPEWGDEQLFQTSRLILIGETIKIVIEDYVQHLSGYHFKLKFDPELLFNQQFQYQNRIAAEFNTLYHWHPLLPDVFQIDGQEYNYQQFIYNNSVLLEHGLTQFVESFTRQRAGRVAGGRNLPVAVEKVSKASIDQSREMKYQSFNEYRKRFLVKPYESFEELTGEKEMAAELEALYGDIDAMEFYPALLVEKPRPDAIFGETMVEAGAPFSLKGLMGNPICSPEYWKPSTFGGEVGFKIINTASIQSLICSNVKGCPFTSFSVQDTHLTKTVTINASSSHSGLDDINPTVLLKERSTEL
Briefly: Inhibition of bovine Prostaglandin G/H synthase in seminal vesicle microsomes in vitro.

A word on the ED50: it is the midpoint of the dose-response relation. On to `CCCCC(O)c1nc2c(C(F)(F)F)cccc2c(O)c1C(=O)Nc1nccs1` (stereo unspecified), for which the ED50 was at least 100 mg/kg in [1] and over 20 mg/kg in assay [2]. The same compound gave an ED40 in assay [3] of over 100 mg/kg.
For the compound `CCCCc1nc2c(C(F)(F)F)cccc2c(O)c1C(=O)Nc1nccs1`, the ED50 in assay [1] is 50 mg/kg. Moreover, the ED50 result in assay [4] was “inactive”.
For the compound `CCC(OC(C)=O)c1nc2c(C(F)(F)F)cccc2c(O)c1C(=O)Nc1nccs1` (stereo unspecified), the ED50 entry in assay [5] is “inactive”. Besides, in [2], the ED50 amounted to 4 mg/kg.
As to `O=C(Nc1nccs1)c1c(C(O)c2ccccc2)nc2c(C(F)(F)F)cccc2c1O` (stereo unspecified), the ED50 entry in assay [5] and in [7] was “inactive” in each case. For the same compound, the ED40 entry in [6] was “inactive”.
As to `C[C@@H](N)c1nc2c(C(F)(F)F)cccc2c(O)c1C(=O)Nc1nccs1`, in assay [1], the ED50 is over 100 mg/kg. In [8], the ED50 result was “inactive”.
For `CC(Cl)(Cl)c1nc2c(C(F)(F)F)cccc2c(O)c1C(=O)Nc1nccs1`, the ED50 result in assay [9] is “inactive”.
Turning to `Cn1ccnc1NC(=O)c1c(C(F)(F)F)nc2c(C(F)(F)F)cccc2c1O`, the ED50 result in [10] and in assay [11] was “inactive” each time.
With `O=C(Nc1nccs1)c1cnc2cc(Cl)ccc2c1O`, the ED50 in assay [1] is over 100 mg/kg. For the same compound, the ED50 entry in [12] is “inactive”.
In the case of `CCC(=O)OC(CC)c1nc2c(C(F)(F)F)cccc2c(O)c1C(=O)Nc1ccccn1` (stereo unspecified), the ED50 entry in assay [13] is “inactive”. Besides, in assay [2], the ED50 was over 5 mg/kg.
For the compound `CC(C)(C)C(O)c1nc2c(C(F)(F)F)cccc2c(O)c1C(=O)Nc1nccs1` (stereo unspecified), the results for the ED50 in [1] and in assay [2] were 50 mg/kg and 1.5 mg/kg, respectively. Moreover, the ED40 in [3] was determined as 4 mg/kg.
Take `CC(C)c1ccc2nc(C(F)(F)F)c(C(=O)Nc3nccs3)c(O)c2c1`: the ED50 in assay [1] is over 100 mg/kg. Moreover, the ED50 entry in [11] was “inactive”.
The IC50 is the concentration needed to halve the response being measured. Regarding `O=C(Nc1nccs1)c1c(C(Cl)Cl)nc2c(C(F)(F)F)cccc2c1O`, the ED50 in [1] is 1.1 mg/kg; in assay [2] it was 48 mg/kg. Moreover, the figures for the ED100 in assay [14] and in assay [15] were 270 mg/kg and over 500 mg/kg, respectively. This compound also returned an ED40 in [16] of over 100 mg/kg. For the same compound, the IC50 is 2 µM in assay [17] and 1.8 µM in assay [18].
